{"source": "ChEMBL document CHEMBL4406880", "about": "“Design, synthesis, and bioactivity of dihydropyrimidine derivatives as kinesin spindle protein inhibitors” (Bioorg Med Chem, 2019)", "assay_type_in_all_cases": "functional", "key": {"DU-145": {"system": "DU-145", "assay": "Growth inhibition of human DU145 cells assessed as cell viability at 0.001 uM incubated for 48 hrs by sulforhodamine B assay relative to control", "settings": "DU-145, 48 h, read-out: Activity"}, "SNB-75 [1]": {"system": "SNB-75", "assay": "Cell cycle arrest in human SNB75 cells assessed as accumulation in G0/G1 phase at 2 uM incubated for 24 hrs by propidium iodide based flow cytometry (reference value: 55.62 %)", "method_in_brief": "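SNB-75 cells were exposed to 2 µM for 24 h at 37 °C, 5% CO2, then washed with PBS and fixed in 70% ethanol on ice for 15 min. They were stained 1 h at room temperature with 50 µg/mL propidium iodide, 0.1 mg/mL RNase A and 0.05% Triton X-100. DNA content was read by flow cytometry to give the % of cells in pre-G1, G0/G1, S and G2/M.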"}, "SW-620 [2]": {"system": "SW-620", "assay": "Growth inhibition of human SW620 cells assessed as cell viability at 1 uM incubated for 48 hrs by sulforhodamine B assay", "settings": "SW-620, 48 h, read-out: Activity"}, "HT-29": {"system": "HT-29", "assay": "Growth inhibition of human HT-29 cells assessed as cell viability at 0.1 uM incubated for 48 hrs by sulforhodamine B assay", "settings": "HT-29, 48 h, read-out: Activity"}, "EKVX [3]": {"system": "EKVX", "assay": "Growth inhibition of human EKVX cells assessed as cell viability at 100 uM incubated for 48 hrs by sulforhodamine B assay", "settings": "read-out: Activity"}, "HOP-92": {"system": "HOP-92", "assay": "Growth inhibition of human HOP92 cells incubated for 48 hrs by sulforhodamine B assay", "settings": "HOP-92, 48 h", "method_in_brief": "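NCI-60 five-dose assay, SRB end-point, same culture conditions. Compound is tested at tenfold dilutions of 0.01, 0.1, 1, 10 and 100 µM for 48 h at 37 °C, with DMSO/PBS vehicle controls. Percentage growth at each concentration is taken against untreated cells and a time-zero plate. GI50 is 50% net growth decrease, TGI is total growth inhibition, and LC50 is 50% loss of initial cells.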"}, "SF-268": {"system": "SF-268", "assay": "Growth inhibition of human SF268 cells assessed as cell viability at 0.1 uM incubated for 48 hrs by sulforhodamine B assay", "settings": "SF-268, 48 h, read-out: Activity"}, "SNB-75 [4]": {"system": "SNB-75", "assay": "Growth inhibition of human SNB75 cells assessed as cell viability at 0.1 uM incubated for 48 hrs by sulforhodamine B assay", "settings": "SNB-75, 48 h, read-out: Activity"}, "HCT-116": {"system": "HCT-116", "assay": "Growth inhibition of human HCT116 cells assessed as cell viability at 100 uM incubated for 48 hrs by sulforhodamine B assay", "settings": "HCT-116, 48 h, read-out: Activity"}, "A498 [5]": {"system": "A498", "assay": "Growth inhibition of human A498 cells incubated for 48 hrs by sulforhodamine B assay", "settings": "A498, 48 h", "method_in_brief": "(§1)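 NCI-60 five-dose mode: five tenfold dilutions (0.01, 0.1, 1, 10, 100 µM) are applied for 48 h to cells in RPMI 1640 with 5% FBS at 37 °C. Endpoint is TCA fixation with sulforhodamine B read at 515 nm. % growth comes from the 0 h and control absorbances. GI50 is the concentration giving a 50% reduction in net cell growth.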"}, "CCRF-CEM [6]": {"system": "CCRF-CEM", "assay": "Growth inhibition of human CCRF-CEM cells assessed as cell viability at 1 uM incubated for 48 hrs by sulforhodamine B assay", "settings": "read-out: Activity"}, "Malme-3M": {"system": "Malme-3M", "assay": "Growth inhibition of human MALME-3M cells assessed as cell viability at 0.001 uM incubated for 48 hrs by sulforhodamine B assay relative to control", "settings": "read-out: Activity"}, "U-251": {"system": "U-251", "assay": "Growth inhibition of human U251 cells assessed as cell viability at 0.001 uM incubated for 48 hrs by sulforhodamine B assay relative to control", "settings": "U-251, 48 h, read-out: Activity"}, "EKVX [7]": {"system": "EKVX", "assay": "Growth inhibition of human EKVX cells assessed as cell viability at 0.001 uM incubated for 48 hrs by sulforhodamine B assay relative to control", "settings": "read-out: Activity"}, "LOX IMVI": {"system": "LOX IMVI", "assay": "Growth inhibition of human LOXIMVI cells assessed as cell viability at 100 uM incubated for 48 hrs by sulforhodamine B assay", "settings": "read-out: Activity"}, "A498 [8]": {"system": "A498", "assay": "Growth inhibition of human A498 cells assessed as cell viability at 0.001 uM incubated for 48 hrs by sulforhodamine B assay relative to control", "settings": "A498, 48 h, read-out: Activity"}, "SW-620 [9]": {"system": "SW-620", "assay": "Growth inhibition of human SW620 cells assessed as cell viability at 100 uM incubated for 48 hrs by sulforhodamine B assay", "settings": "SW-620, 48 h, read-out: Activity"}, "MOLT-4": {"system": "MOLT-4", "assay": "Growth inhibition of human MOLT4 cells assessed as cell viability at 0.001 uM incubated for 48 hrs by sulforhodamine B assay relative to control", "settings": "MOLT-4, 48 h, read-out: Activity"}, "NCI-H522": {"system": "NCI-H522", "assay": "Growth inhibition of human NCI-H522 cells assessed as cell viability at 0.1 uM incubated for 48 hrs by sulforhodamine B assay", "settings": "NCI-H522, 48 h, read-out: Activity"}, "COLO 205": {"system": "COLO 205", "assay": "Growth inhibition of human COLO205 cells incubated for 48 hrs by sulforhodamine B assay", "settings": "COLO 205, 48 h", "method_in_brief": "as §1"}, "CCRF-CEM [10]": {"system": "CCRF-CEM", "assay": "Growth inhibition of human CCRF-CEM cells incubated for 48 hrs by sulforhodamine B assay", "method_in_brief": "as §1"}, "SF-539": {"system": "SF-539", "assay": "Growth inhibition of human SF539 cells assessed as cell viability at 0.1 uM incubated for 48 hrs by sulforhodamine B assay", "settings": "SF-539, 48 h, read-out: Activity"}, "SN12C": {"system": "SN12C", "assay": "Growth inhibition of human SN12C cells assessed as cell viability at 100 uM incubated for 48 hrs by sulforhodamine B assay", "settings": "read-out: Activity"}, "SK-MEL-2": {"system": "SK-MEL-2", "assay": "Growth inhibition of human SK-MEL-2 cells assessed as cell viability at 1 uM incubated for 48 hrs by sulforhodamine B assay", "settings": "SK-MEL-2, 48 h, read-out: Activity"}, "PC-3": {"system": "PC-3", "assay": "Growth inhibition of human PC3 cells assessed as cell viability at 1 uM incubated for 48 hrs by sulforhodamine B assay", "settings": "PC-3, 48 h, read-out: Activity"}, "MCF7": {"system": "MCF7", "assay": "Growth inhibition of human MCF7 cells assessed as cell viability at 1 uM incubated for 48 hrs by sulforhodamine B assay", "settings": "MCF7, 48 h, read-out: Activity"}, "KM12": {"system": "KM12", "assay": "Growth inhibition of human KM12 cells assessed as cell viability at 0.001 uM incubated for 48 hrs by sulforhodamine B assay relative to control", "settings": "KM12, 48 h, read-out: Activity"}, "[11]": {"settings": "read-out: LC50 (the source's name)"}, "[12]": {"settings": "read-out: pLC50 (the source's name) (converted)"}}, "data": [{"smiles": "CC1=C(C(=O)OCc2ccccc2)C(c2ccc3c(c2)OCO3)n2c(nc3ccccc32)N1", "note": "(racemic)", "values": [{"measurement": "viability at 0.001 µM", "setting": "DU-145", "value": 102, "unit": "%"}, {"measurement": "Activity", "setting": "SNB-75 [1]", "value": 34.52, "unit": "%"}, {"measurement": "viability at 1 µM", "setting": "SW-620 [2]", "value": 23, "unit": "%"}, {"measurement": "viability at 0.1 µM", "setting": "HT-29", "value": 99, "unit": "%"}, {"measurement": "viability at 100 µM", "setting": "EKVX [3]", "value": 29, "unit": "%"}, {"measurement": "LC50 (concentration killing 50% of initial cells)", "setting": "HOP-92; read-out: LC50", "value": "> 100", "unit": "µM"}, {"measurement": "TGI", "setting": "HOP-92; read-out: TGI", "value": "> 100", "unit": "µM"}, {"measurement": "LC50 (concentration killing 50% of initial cells)", "setting": "HOP-92; read-out: pLC50 (converted)", "value": "> 100", "unit": "µM"}, {"measurement": "TGI", "setting": "HOP-92; read-out: pTGI", "value": "> 100", "unit": "µM"}, {"measurement": "viability at 0.1 µM", "setting": "SF-268", "value": 94, "unit": "%"}, {"measurement": "viability at 0.1 µM", "setting": "SNB-75 [4]", "value": 79, "unit": "%"}, {"measurement": "viability at 100 µM", "setting": "HCT-116", "value": 18, "unit": "%"}, {"measurement": "GI50", "setting": "A498 [5]; read-out: GI50", "value": 360, "unit": "nM"}, {"measurement": "CC50", "setting": "A498 [5]; [11]", "value": "> 100", "unit": "µM"}, {"measurement": "TGI", "setting": "A498 [5]; read-out: TGI", "value": "> 100", "unit": "µM"}, {"measurement": "GI50", "setting": "A498 [5]; read-out: pGI50 (converted)", "value": 363, "unit": "nM"}, {"measurement": "CC50", "setting": "A498 [5]; [12]", "value": "> 100", "unit": "µM"}, {"measurement": "TGI", "setting": "A498 [5]; read-out: pTGI", "value": "> 100", "unit": "µM"}, {"measurement": "viability at 1 µM", "setting": "CCRF-CEM [6]", "value": 19, "unit": "%"}, {"measurement": "viability at 0.001 µM", "setting": "Malme-3M", "value": 94, "unit": "%"}, {"measurement": "viability at 0.001 µM", "setting": "U-251", "value": 94, "unit": "%"}, {"measurement": "viability at 0.001 µM", "setting": "EKVX [7]", "value": 91, "unit": "%"}, {"measurement": "viability at 100 µM", "setting": "LOX IMVI", "value": 32, "unit": "%"}, {"measurement": "viability at 0.001 µM", "setting": "A498 [8]", "value": 81, "unit": "%"}, {"measurement": "viability at 100 µM", "setting": "SW-620 [9]", "value": 6, "unit": "%"}, {"measurement": "viability at 0.001 µM", "setting": "MOLT-4", "value": 96, "unit": "%"}, {"measurement": "viability at 0.1 µM", "setting": "NCI-H522", "value": 57, "unit": "%"}, {"measurement": "GI50", "setting": "COLO 205; read-out: GI50", "value": 500, "unit": "nM"}, {"measurement": "LC50", "setting": "COLO 205; read-out: LC50", "value": "> 100", "unit": "µM"}, {"measurement": "TGI", "setting": "COLO 205; read-out: TGI", "value": "> 100", "unit": "µM"}, {"measurement": "GI50", "setting": "COLO 205; read-out: pGI50 (converted)", "value": 501, "unit": "nM"}, {"measurement": "LC50", "setting": "COLO 205; read-out: pLC50 (converted)", "value": "> 100", "unit": "µM"}, {"measurement": "TGI", "setting": "COLO 205; read-out: pTGI", "value": "> 100", "unit": "µM"}, {"measurement": "GI50", "setting": "CCRF-CEM [10]; read-out: GI50", "value": 410, "unit": "nM"}, {"measurement": "CC50", "setting": "CCRF-CEM [10]; [11]", "value": "> 100", "unit": "µM"}, {"measurement": "TGI", "setting": "CCRF-CEM [10]; read-out: TGI", "value": "> 100", "unit": "µM"}, {"measurement": "GI50", "setting": "CCRF-CEM [10]; read-out: pGI50 (converted)", "value": 407, "unit": "nM"}, {"measurement": "CC50", "setting": "CCRF-CEM [10]; [12]", "value": "> 100", "unit": "µM"}, {"measurement": "TGI", "setting": "CCRF-CEM [10]; read-out: pTGI", "value": "> 100", "unit": "µM"}, {"measurement": "viability at 0.1 µM", "setting": "SF-539", "value": 92, "unit": "%"}, {"measurement": "viability at 100 µM", "setting": "SN12C", "value": 25, "unit": "%"}, {"measurement": "viability at 1 µM", "setting": "SK-MEL-2", "value": 52, "unit": "%"}, {"measurement": "viability at 1 µM", "setting": "PC-3", "value": 35, "unit": "%"}, {"measurement": "viability at 1 µM", "setting": "MCF7", "value": 14, "unit": "%"}, {"measurement": "viability at 0.001 µM", "setting": "KM12", "value": 91, "unit": "%"}]}]}
